Data reported in ChEMBL document CHEMBL1145412, “Impact of the 3,6,9-trioxadecyloxy group on desazadesferrithiocin analogue iron clearance and organ distribution” (J Med Chem, 2007).

How the values were obtained:
[1] = Ratio of iron clearing efficiency in iron-overloaded Cebus apella to non-iron-overloaded Sprague-Dawley rat; assay type: functional
Outline: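 Performance ratio = mean ICE in iron-overloaded primates divided by mean ICE in non-overloaded rats.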

Sapajus apella [2] = assay: Iron-clearing efficiency in iron-loaded Cebus apella assessed as excretion in urine at 75 umol/kg, po relative to control; assay type: functional
Outline: (§1)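 Iron-loaded Cebus apella monkeys given the chelator orally, prepared as for rats except some solubilized in 40% Cremophor RH-40/water. Feces and urine collected at 24 h intervals from 4 d before to 5 d after dosing; iron by flame AAS. Efficiency = (2-day post-drug iron output minus 4-day pre-drug mean) / theoretical 2:1 output, %. Stool/urine split given. Mean ± SEM.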

Rattus norvegicus [3] = assay: Iron-clearing efficiency in non-iron overloaded Sprague-Dawley rat assessed as excretion in urine at 300 umol/kg, po relative to control; assay type: functional
Outline: (§2)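 Male Sprague-Dawley rats (400-450 g), bile-duct cannulated and not iron overloaded, given one oral 300 µmol/kg dose. Given in water, as monosodium salt (1 equiv NaOH) or in 40% Cremophor. Bile collected every 3 h for up to 48 h and urine every 24 h; iron by flame AAS. Efficiency = (treated minus control iron excretion) / theoretical 2:1 output, %; bile/urine split given.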

Rattus norvegicus [4] = assay: Iron-clearing efficiency in non-iron overloaded Sprague-Dawley rat assessed as excretion in bile at 300 umol/kg, po relative to control; assay type: functional; outline: as §2
Sapajus apella [5] = assay: Iron-clearing efficiency in iron-loaded Cebus apella assessed as excretion in stool at 75 umol/kg, po relative to control; assay type: functional; outline: as §1
Kidney [6] = assay: Distribution in kidney in non-iron overloaded Sprague-Dawley rat at 300 umol/kg, sc after 0.5 hrs; assay type: ADME, organism-based; conditions: in vivo
Outline: (§3)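 Tissue distribution: rats dosed once sc at 300 µmol/kg. Plasma, kidney, liver, heart and pancreas sampled at 0.5, 1, 2 and 4 h. Plasma chelator reported in µM and tissue levels as nmol compound per g wet weight. n = 3 per time point.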

[7] = Distribution in plasma in non-iron overloaded Sprague-Dawley rat at 300 umol/kg, sc after 0.5 hrs; assay type: ADME, organism-based; outline: as §3
Sapajus apella [8] = assay: Iron-clearing efficiency in iron-loaded Cebus apella at 75 umol/kg, po relative to control; assay type: functional; outline: as §1
Rattus norvegicus [9] = assay: Iron clearance in non-iron overloaded Sprague-Dawley rat at 300 umol/kg, po at 6 hrs; assay type: functional
Outline: (§4)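 Male Sprague-Dawley rats (400-450 g) with bile-duct cannulation and no iron overload, given a single oral 300 µmol/kg dose. Bile collected at 3 h intervals for up to 48 h. Iron measured by flame atomic absorption and reported as µg iron per kg body weight at each interval.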

Rattus norvegicus [10] = assay: Iron-clearing efficiency in non-iron overloaded Sprague-Dawley rat at 300 umol/kg, po after 48 hrs relative to control; assay type: functional; outline: as §2
[11] = Distribution in pancreas per wet weight in non-iron overloaded Sprague-Dawley rat at 300 umol/kg, sc after 2 hrs; conditions: in vivo
Kidney [12] = assay: Distribution in kidney in non-iron overloaded Sprague-Dawley rat at 300 umol/kg, sc after 2 hrs; assay type: ADME, organism-based; conditions: in vivo; outline: as §3
Kidney [13] = assay: Distribution in kidney in non-iron overloaded Sprague-Dawley rat at 300 umol/kg, sc after 1 hr; assay type: ADME, organism-based; conditions: in vivo; outline: as §3
Plasma [14] = assay: Distribution in plasma in non-iron overloaded Sprague-Dawley rat assessed as decrease in concentration at 300 umol/kg, sc after 2 hrs; assay type: ADME, organism-based; parameters: scale not given: the % may be the effect or the level left; conditions: in vivo; outline: as §3
Plasma [15] = assay: Distribution in plasma in non-iron overloaded Sprague-Dawley rat assessed as decrease in concentration at 300 umol/kg, sc after 4 hrs; assay type: ADME, organism-based; parameters: scale not given: the % may be the effect or the level left; conditions: in vivo; outline: as §3
Kidney [16] = assay: Distribution in kidney in non-iron overloaded Sprague-Dawley rat at 300 umol/kg, sc after 4 hrs; assay type: ADME, organism-based; conditions: in vivo; outline: as §3
Liver [17] = assay: Distribution in liver in non-iron overloaded Sprague-Dawley rat at 300 umol/kg, sc after 0.5 hrs; assay type: ADME, organism-based; conditions: in vivo; outline: as §3
Rattus norvegicus [18] = assay: Iron-clearing efficiency in non-iron overloaded Sprague-Dawley rat assessed as excretion in urine after 48 hrs at 300 umol/kg, po relative to control; assay type: functional; outline: as §2
[19] = Partition coefficient, log P in TRIS buffer at pH 7.4; assay type: physicochemical
Outline: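 Shake-flask direct method in TRIS buffer, pH 7.4. Reported as log of the fraction in the octanol layer (log Papp).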

Rattus norvegicus [20] = assay: Iron-clearing efficiency in non-iron overloaded Sprague-Dawley rat assessed as excretion in bile at 300 umol/kg, po after 48 hrs relative to control; assay type: functional; outline: as §2
Plasma [21] = assay: Distribution in plasma in non-iron overloaded Sprague-Dawley rat assessed as decrease in concentration at 300 umol/kg, sc after 1 hr; assay type: ADME, organism-based; parameters: scale not given: the % may be the effect or the level left; conditions: in vivo; outline: as §3
Liver [22] = assay: Distribution in liver in non-iron overloaded Sprague-Dawley rat at 300 umol/kg, sc after 1 hr; assay type: ADME, organism-based; conditions: in vivo; outline: as §3
Rattus norvegicus [23] = assay: Iron-clearing efficiency in non-iron overloaded Sprague-Dawley rat at 300 umol/kg, po relative to control; assay type: functional; outline: as §2
Rattus norvegicus [24] = assay: Iron clearance in non-iron overloaded Sprague-Dawley rat at 300 umol/kg, po at 3 hrs; assay type: functional; outline: as §4
Rattus norvegicus [25] = assay: Iron clearing efficiency in non-iron overloaded Sprague-Dawley rat at 300 umol/kg, po in presence of 250 mg/kg/dose sodium benzoate; assay type: functional
Outline: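 Bile-duct-cannulated rats given the chelator orally at 300 µmol/kg. Sodium benzoate in distilled water, 250 mg/kg/dose sc, given 0.5 h before the chelator and then hourly for five more doses. Iron in bile and urine measured by flame AAS. Efficiency = (treated minus control iron excretion) / theoretical output for a 2:1 complex, as percent.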

| SMILES | Ratio [1] | Activity (Sapajus apella [2]) | Activity (Rattus norvegicus [3]) | Activity (Rattus norvegicus [4]) | Activity (Sapajus apella [5]) | Drug uptake (Kidney [6]) | concentration at 0.5 h [7] | Drug uptake [11] | Drug uptake (Kidney [12]) | Drug uptake (Kidney [13]) | Activity (Plasma [14]) | Activity (Plasma [15]) | Drug uptake (Kidney [16]) | Drug uptake (Liver [17]) | Activity (Plasma [21]) | Drug uptake (Liver [22]) | Activity (Rattus norvegicus [24]) | further results |
| --- | --- | --- | --- | --- | --- | --- | --- | --- | --- | --- | --- | --- | --- | --- | --- | --- | --- | --- |
| C[C@]1(C(=O)[O-])CSC(c2cc(O)ccc2O)=N1.[Na+] | 12.6 | 12% | 1% | 99% | 88% |  |  |  |  |  |  |  |  |  |  |  |  |  |
| COCCOCCOCCOc1cccc(C2=N[C@@](C)(C(=O)[O-])CS2)c1O.[Na+] | 2.3 | 28% |  |  | 72% | 280 nmol/g | 62 µM | 16 nmol/g | 145 nmol/g | 259 nmol/g | 61% | 79% | 90 nmol/g | 242 nmol/g | 26% | 318 nmol/g |  | Activity (Sapajus apella [8]): 24.5%; Activity (Rattus norvegicus [9]): 287 µg/kg; Activity (Rattus norvegicus [10]): 10.6%; Activity (Rattus norvegicus [18]): 5%; logD [19]: -1.22; Activity (Rattus norvegicus [20]): 95% |
| COc1cccc(C2=N[C@@](C)(C(=O)[O-])CS2)c1O.[Na+] | 1.8 | 9% |  |  | 91% |  |  |  |  |  |  |  |  |  |  |  |  | Activity (Rattus norvegicus [10]): 12.4%; Activity (Rattus norvegicus [18]): 1%; Activity (Rattus norvegicus [20]): 99% |
| C[C@]1(C(=O)[O-])CSC(c2cccc(O)c2O)=N1.[Na+] | 5 | 17% | 2% | 98% | 83% |  |  |  |  |  |  |  |  |  |  |  |  | Activity (Rattus norvegicus [23]): 4.6% |
| COc1ccc(O)c(C2=N[C@@](C)(C(=O)[O-])CS2)c1.[Na+] | 3 | 6% | 5% | 95% | 94% |  |  |  |  |  |  |  |  |  |  |  |  |  |
| COc1ccc(C2=N[C@@](C)(C(=O)[O-])CS2)c(O)c1.[Na+] |  | 9% | 2% | 98% | 91% |  |  |  |  |  |  |  |  |  |  |  |  |  |
| COCCOCCOCCOc1ccc(C2=N[C@@](C)(C(=O)O)CS2)c(O)c1 |  | 4% | 10% | 90% | 96% | 368 nmol/g | 194 µM | 30 nmol/g | 41 nmol/g | 252 nmol/g | 92% | 97% | 34 nmol/g | 339 nmol/g | 28% | 315 nmol/g | 183 µg/kg | Activity (Rattus norvegicus [25]): 8.8% |
| C[C@]1(C(=O)[O-])CSC(c2ccc(O)cc2O)=N1.[Na+] [DEFERITRIN SODIUM] |  | 12% | 0% | 100% | 88% |  |  |  |  | 179 nmol/g |  |  | 27 nmol/g |  |  |  | 68 µg/kg | Activity (Rattus norvegicus [25]): 12% |
| COCCOCCOCCOc1ccc(O)c(C2=N[C@@](C)(C(=O)[O-])CS2)c1.[Na+] | 1 | 44% | 2% | 98% | 56% | 643 nmol/g | 324 µM | 30 nmol/g | 321 nmol/g | 435 nmol/g | 54% | 82% | 116 nmol/g | 483 nmol/g | 39% | 315 nmol/g | 388 µg/kg | Activity (Rattus norvegicus [23]): 8%; Activity (Sapajus apella [8]): 8.1%; logD [19]: -1.27 |
